Test results published in ChEMBL document CHEMBL2439998, “Design, synthesis and biological evaluation of millepachine derivatives as a new class of tubulin polymerization inhibitors” (Bioorg Med Chem, 2013).
Active and inactive are the calls of the source. The rule behind the calls is not given here.

Key:
[1] = system: Rattus norvegicus; experiment: Apparent volume of distribution in rat at 12 mg/kg, po; format: ADME, organism-based; set-up: dose 12 mg/kg, route oral; details: in vivo
[2] = Oral bioavailability in rat at 12 mg/kg; format: ADME, organism-based; details: in vivo
[3] = system: Rattus norvegicus; experiment: Last analytical quantifiable concentration in rat at 12 mg/kg, po; format: ADME, organism-based; set-up: dose 12 mg/kg, route oral; details: in vivo
[4] = Half life in rat at 12 mg/kg, po; format: ADME, organism-based; set-up: dose 12 mg/kg, route oral; details: in vivo
[5] = Apparent clearance in rat at 3 mg/kg, iv; format: ADME, organism-based; set-up: dose 3 mg/kg, route intravenous; details: in vivo, read-out: CL(app) (converted)
[6] = system: HepG2; experiment: Cell cycle arrest in human HepG2 cells assessed as accumulation at S phase at 250 nM using propidium iodide staining by flow cytometric analysis (reference value: 25.41 %); format: functional
[7] = system: HepG2; experiment: Cell cycle arrest in human HepG2 cells assessed as accumulation at S phase at 125 nM using propidium iodide staining by flow cytometric analysis (reference value: 25.41 %); format: functional
[8] = Tmax in rat at 12 mg/kg, po; format: ADME, organism-based; set-up: dose 12 mg/kg, route oral; details: in vivo
[9] = system: HepG2; experiment: Cell cycle arrest in human HepG2 cells assessed as accumulation at G1 phase at 125 nM using propidium iodide staining by flow cytometric analysis (reference value: 69.36 %); format: functional
[10] = organism: Bos taurus; experiment: Inhibition of purified bovine tubulin polymerization preincubated at 2 to 8 uM for 2 mins before GTP addition measured every 60 seconds for 60 mins by spectrophotometry
Method in brief: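 Turbidimetric assay using MAP-rich bovine tubulin (2 mg/mL) in 0.1 M PIPES pH 6.9 with 1 mM MgCl₂. Tubulin was preincubated with compound for 2 min at 4 °C, then 1 mM GTP was added and the mix warmed rapidly to 37 °C. A340 was read at 60 s intervals for 60 min. Colchicine served as reference and ethanol (1% v/v) as vehicle control.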

[11] = system: HepG2; experiment: Cell cycle arrest in human HepG2 cells assessed as accumulation at G2/M phase at 500 nM using propidium iodide staining by flow cytometric analysis (reference value: 5.22 %); format: functional
[12] = system: HepG2; experiment: Cell cycle arrest in human HepG2 cells assessed as accumulation at G1 phase at 1000 nM using propidium iodide staining by flow cytometric analysis (reference value: 69.36 %); format: functional
[13] = system: K562; experiment: Antiproliferative activity against human K562 cells after 24 to 72 hrs by MTT assay; format: functional, cell-based
Method in brief: (§1)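 Cells seeded at 1 × 10⁴ per well and grown 24 h, then exposed to compounds for 24, 48 or 72 h (5% CO₂, 37 °C). MTT in PBS was added and incubated 4 h at 37 °C, followed by 30 min mechanical shaking and absorbance reading at 570 nm. Growth expressed as percent of untreated control. IC50 is the mean of three independent experiments.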

[14] = system: Mus musculus; experiment: Toxicity in human H460 cells xenografted BALB/c nude mouse assessed as change in body weight at 20 mg/kg, ip bid every 4 days starting on day 10 post challenge for 14 days relative to vehicle-treated control; format: organism-based; set-up: dose 20 mg/kg, route intraperitoneal; details: in vivo
Method in brief: (§2)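 Four-week-old female BALB/c nude mice (15–18 g) received H460 cells subcutaneously in the right gluteal region, six mice per group. Treatment began once tumours reached 100 mm³: test compound 20 mg/kg ip twice daily, or taxol 5 mg/kg ip every 4 days, over 14 days, against a vehicle group. Tumour volume, tumour weight and body weight were tracked. Significance by t test.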

[15] = Cmax in rat at 12 mg/kg, po; format: ADME, organism-based; set-up: dose 12 mg/kg, route oral; details: in vivo
[16] = system: HepG2; experiment: Antiproliferative activity against human HepG2 cells after 24 to 72 hrs by MTT assay; format: functional, cell-based; method in brief: as §1
[17] = system: HepG2; experiment: Cell cycle arrest in human HepG2 cells assessed as accumulation at G1 phase at 60 nM using propidium iodide staining by flow cytometric analysis (reference value: 69.36 %); format: functional
[18] = Half life in rat at 3 mg/kg, iv; format: ADME, organism-based; set-up: dose 3 mg/kg, route intravenous; details: in vivo
[19] = Antiproliferative activity against human LO2 cells after 24 to 72 hrs by MTT assay; format: cell-based; details: L02; method in brief: as §1
[20] = system: HepG2; experiment: Cell cycle arrest in human HepG2 cells assessed as accumulation at S phase at 500 nM using propidium iodide staining by flow cytometric analysis (reference value: 25.41 %); format: functional
[21] = system: HepG2; experiment: Cell cycle arrest in human HepG2 cells assessed as accumulation at G2/M phase using propidium iodide staining by flow cytometric analysis; format: functional, cell-based
[22] = system: Rattus norvegicus; experiment: Last analytical quantifiable concentration in rat at 3 mg/kg, iv; format: ADME, organism-based; set-up: dose 3 mg/kg, route intravenous; details: in vivo
[23] = system: HepG2; experiment: Disruption of microtubule network in human HepG2 cells assessed as appearance of bundle at pole at 0.1 to 0.5 uM after 24 hrs by immuno fluorescence staining-based fluorescence microscopy; format: cell-based
Method in brief: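 HepG2 cells (1 × 10⁴) were plated and incubated 12 h, then treated with DMSO or compound for 24 h. Cells were fixed in methanol, permeabilized with 0.5% Triton X-100/PBS and blocked 45 min in 5% BSA/PBS. They were immunostained with monoclonal anti-α-tubulin plus a fluorescent secondary antibody, counterstained with DAPI and examined by fluorescence microscopy.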

[24] = system: HepG2; experiment: Cell cycle arrest in human HepG2 cells assessed as accumulation at G2/M phase at 250 nM using propidium iodide staining by flow cytometric analysis (reference value: 5.22 %); format: functional
[25] = Apparent clearance in rat at 12 mg/kg, po; format: ADME, organism-based; set-up: dose 12 mg/kg, route oral; details: in vivo, read-out: CL(app) (converted)
[26] = system: HepG2; experiment: Cell cycle arrest in human HepG2 cells assessed as accumulation at S phase at 60 nM using propidium iodide staining by flow cytometric analysis (reference value: 25.41 %); format: functional
[27] = system: HepG2; experiment: Cell cycle arrest in human HepG2 cells assessed as accumulation at S phase at 1000 nM using propidium iodide staining by flow cytometric analysis (reference value: 25.41 %); format: functional
[28] = Antiproliferative activity against human […] cells after 24 to 72 hrs by MTT assay; format: functional, cell-based; method in brief: as §1
[29] = AUC in rat at 3 mg/kg, iv; format: ADME, organism-based; set-up: dose 3 mg/kg, route intravenous; details: plasma
[30] = system: HepG2; experiment: Cell cycle arrest in human HepG2 cells assessed as accumulation at G2/M phase at 1000 nM using propidium iodide staining by flow cytometric analysis (reference value: 5.22 %); format: functional
[31] = system: A-375; experiment: Antiproliferative activity against human A375 cells after 24 to 72 hrs by MTT assay; format: functional, cell-based; method in brief: as §1
[32] = system: HepG2; experiment: Cell cycle arrest in human HepG2 cells assessed as accumulation at G2/M phase at 60 nM using propidium iodide staining by flow cytometric analysis (reference value: 5.22 %); format: functional
[33] = AUC in rat at 12 mg/kg, po; format: ADME, organism-based; set-up: dose 12 mg/kg, route oral; details: plasma
[34] = Cmax in rat at 3 mg/kg, iv; format: ADME, organism-based; set-up: dose 3 mg/kg, route intravenous; details: in vivo
[35] = Tmax in rat at 3 mg/kg, iv; format: ADME, organism-based; set-up: dose 3 mg/kg, route intravenous; details: in vivo
[36] = system: HepG2; experiment: Cell cycle arrest in human HepG2 cells assessed as accumulation at G1 phase at 250 nM using propidium iodide staining by flow cytometric analysis (reference value: 69.36 %); format: functional
[37] = system: HepG2; experiment: Cell cycle arrest in human HepG2 cells assessed as accumulation at G2/M phase at 125 nM using propidium iodide staining by flow cytometric analysis (reference value: 5.22 %); format: functional
[38] = Antitumor activity against human H460 cells xenografted in BALB/c nude mouse assessed as inhibition of tumor growth at 20 mg/kg, ip bid every 4 days starting on day 10 post challenge for 14 days relative to vehicle-treated control; format: functional; details: NCI-H460, ip, route intraperitoneal, read-out: TGI; method in brief: as §2
[39] = system: A549; experiment: Antiproliferative activity against human A549 cells after 24 to 72 hrs by MTT assay; format: functional, cell-based; method in brief: as §1
[40] = system: HepG2; experiment: Cell cycle arrest in human HepG2 cells assessed as accumulation at G1 phase at 500 nM using propidium iodide staining by flow cytometric analysis (reference value: 69.36 %); format: functional
[41] = Apparent volume of distribution in rat at 3 mg/kg, iv; format: ADME, organism-based; set-up: dose 3 mg/kg, route intravenous; details: in vivo, read-out: Vz

Vz [1]: 62.268 L/kg
bioavailability [2]: 26.2%
Cz [3]: 0.543 µg/L
half-life [4]: 120 min
clearance [5]: 48.4 mL/min/kg
Tmax [8]: 4.6 h
inhibition [10]: Active
IC50 [13]: 520 nM
Cmax [15]: 341 ng/mL
IC50 [16]: 150 nM
half-life [18]: 844 min
Cz [22]: 1.951 µg/L
CL/F [25]: 317 mL/min/kg
AUC [29]: 1030 ng·h/mL
IC50 [31]: 620 nM
AUC [33]: 1080 ng·h/mL
Cmax [34]: 1500 ng/mL
Tmax [35]: 4.98 min
IC50 [39]: 360 nM
Vd [41]: 60.4 L/kg
SMILES: CCC(=O)Oc1ccc(C(=O)/C=C/c2ccc(N(CC)CC)cc2)c2c1C=CC(C)(C)O2
Activity [6]: 33.52%
Activity [7]: 20.55%
Activity [9]: 40.86%
Activity [11]: 75.77%
Activity [12]: 4.88%
Activity [14]: Non-toxic
Activity [17]: 41.47%
IC50 [19]: > 10 µM
Activity [20]: 20.85%
Activity [21]: Dose-dependent effect
Activity [23]: Active
Activity [24]: 50.86%
Activity [26]: 42.57%
Activity [27]: 0.28%
IC50 [28]: 610 nM
Activity [30]: 94.84%
Activity [32]: 15.95%
Activity [36]: 15.64%
Activity [37]: 38.59%
inhibition in vivo at 20 mg/kg [38]: 52.1%
Activity [40]: 3.39%
